According to ChEMBL document CHEMBL3751813, “Nonpeptidic Amphiphilic Xanthone Derivatives: Structure-Activity Relationship and Membrane-Targeting Properties” (J Med Chem, 2016):
In brackets after ≈: the same amount, converted by molar mass.

Legend:
Bacillus cereus = experiment: Antibacterial activity against clinical isolates of Bacillus cereus ATCC 11778 after 24 hrs by […]; assay type: functional; settings: ATCC 11778, 24 h
Staphylococcus aureus [1] = experiment: Antibacterial activity against clinical isolates of methicillin-resistant Staphylococcus aureus DM9808R after 24 hrs by […]; assay type: functional
Staphylococcus aureus [2] = experiment: Antibacterial activity against clinical isolates of Staphylococcus aureus DM4001R after 24 hrs by […]; assay type: functional
[3] = Selectivity index, ratio of HC50 for hemolytic activity against New Zealand white rabbit RBC to MIC for clinical isolates of Staphylococcus aureus DM4001
Staphylococcus aureus [4] = experiment: Antibacterial activity against clinical isolates of methicillin-resistant Staphylococcus aureus DM21455 after 24 hrs by […]; assay type: functional; settings: DM21455, 24 h
[5] = Hemolytic activity against New Zealand white rabbit RBC after 1 hr by microplate reader analysis; assay type: ADME, cell-based, Oryctolagus cuniculus, Erythrocyte; settings: rabbit red blood cells
How it was run: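 Rabbit RBCs spun from serum at 3,000 rpm for 10 min and washed twice in PBS. Mixed with compound in DMF at 4% v/v RBCs, 1 h at 37 °C. After centrifugation, hemoglobin in the supernatant read at 576 nm. 2% Triton X-100 was the positive control and 1% DMF the negative control.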

Staphylococcus aureus [6] = experiment: Induction of membrane permeabilization in clinical isolates of Staphylococcus aureus DM4001 at MIC by SYTOX green uptake assay; assay type: functional
How it was run: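 Exponential-phase cells washed twice in 20 mM PBS pH 7 and adjusted to OD620 0.09. Given 3 µM SYTOX Green and kept in the dark until fluorescence was stable, then compound added. Fluorescence followed in a stirred cuvette at ex 504/em 523 nm. Melittin 10 µg/mL was the positive control. Run at least twice; one run reported.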

Staphylococcus aureus [7] = experiment: Induction of membrane permeabilization in clinical isolates of Staphylococcus aureus DM4001 assessed as ATP leakage at MIC incubated for 10 mins by firefly luciferase based luminometry analysis; assay type: functional
How it was run: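 Exponential-phase cells washed twice in 20 mM PBS pH 7 and set to OD620 0.3. Exposed 10 min at 37 °C, then spun at 4000 rpm for 5 min. Supernatant mixed with luciferase reagent (1 mM DTT, 0.5 mM D-luciferin, 1.25 µg/mL firefly luciferase). Luminescence read over 30 cycles.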

SMILES	MIC (Bacillus cereus) [µg/mL]	MIC (Staphylococcus aureus [1]) [µg/mL]	MIC (Staphylococcus aureus [2]) [µg/mL]	Selectivity ratio [3]	MIC (Staphylococcus aureus [4]) [µg/mL]	HC50 at 1 h [5] [µg/mL]	Activity (Staphylococcus aureus [6]) [cps]	Activity (Staphylococcus aureus [7]) [µM]
COc1c(OCCCCN2CCNCC2)cc2oc3cc(OCCCCN4CCNCC4)c(CC=C(C)C)c(O)c3c(=O)c2c1CC=C(C)C	12.5 (≈ 18.1 µM)	6.25 (≈ 9.05 µM)	6.25 (≈ 9.05 µM)	11.5	12.5 (≈ 18.1 µM)	72.1	24629	3.154
COc1c(OCCCCN2CCCC2)cc2oc3cc(OCCCCN4CCCC4)c(CC=C(C)C)c(O)c3c(=O)c2c1CC=C(C)C	6.25 (≈ 9.46 µM)	1.56 (≈ 2.36 µM)	1.56 (≈ 2.36 µM)	16	1.56 (≈ 2.36 µM)		814	0.465
COc1c(OCCCCN2CCCCC2)cc2oc3cc(OCCCCN4CCCCC4)c(CC=C(C)C)c(O)c3c(=O)c2c1CC=C(C)C	6.25 (≈ 9.07 µM)	1.56 (≈ 2.26 µM)	0.78 (≈ 1.13 µM)	24.7	1.56 (≈ 2.26 µM)		2797	0.626
CCCN(CCC)CCCCOc1cc2oc3cc(OCCCCN(CCC)CCC)c(OC)c(CC=C(C)C)c3c(=O)c2c(O)c1CC=C(C)C	50 (≈ 69.3 µM)	50 (≈ 69.3 µM)	25 (≈ 34.7 µM)	> 8	25 (≈ 34.7 µM)	> 200	53637	5.123
COc1c(OCCCCI)cc2oc3cc(OCCCCI)c(CC=C(C)C)c(OCCCCI)c3c(=O)c2c1CC=C(C)C	50 (≈ 52.3 µM)	> 50	> 50		> 50	> 200		
CCN(CCO)CCCCOc1cc2oc3cc(OCCCCN(CC)CCO)c(OC)c(CC=C(C)C)c3c(=O)c2c(O)c1CC=C(C)C	3.12 (≈ 4.48 µM)	3.12 (≈ 4.48 µM)	6.25 (≈ 8.97 µM)	5.1	6.25 (≈ 8.97 µM)	31.8	112772	5.027
COc1c(OCCCCn2cccn2)cc2oc3cc(OCCCCn4cccn4)c(CC=C(C)C)c(O)c3c(=O)c2c1CC=C(C)C	> 50	> 50	> 50		> 50	> 200	3445	0.31
CCCCN(C)CCCCOc1cc2oc3cc(OCCCCN(C)CCCC)c(OC)c(CC=C(C)C)c3c(=O)c2c(O)c1CC=C(C)C	25 (≈ 36.1 µM)	50 (≈ 72.2 µM)	50 (≈ 72.2 µM)	1.2	25 (≈ 36.1 µM)	60.5	114095	8.862
COc1c(OCCCCN2CCOCC2)cc2oc3cc(OCCCCN4CCOCC4)c(CC=C(C)C)c(O)c3c(=O)c2c1CC=C(C)C	> 50	> 50	> 50		> 50	> 200	6358	0.229
COc1c(OCCCCN2CCC(O)CC2)cc2oc3cc(OCCCCN4CCC(O)CC4)c(CC=C(C)C)c(O)c3c(=O)c2c1CC=C(C)C	6.25 (≈ 8.67 µM)	3.12 (≈ 4.33 µM)	6.25 (≈ 8.67 µM)	5.8	12.5 (≈ 17.3 µM)	36	50250	5.938
CCCCCN(C)CCCCOc1cc2oc3cc(OCCCCN(C)CCCCC)c(OC)c(CC=C(C)C)c3c(=O)c2c(O)c1CC=C(C)C	12.5 (≈ 17.3 µM)	25 (≈ 34.7 µM)	25 (≈ 34.7 µM)	> 8	25 (≈ 34.7 µM)	> 200	47166	8.949
COc1c(OCCCCN2CCCC2)cc2oc3cc(OCCCCN4CCCC4)c(CCC(C)C)c(O)c3c(=O)c2c1CCC(C)C	6.25 (≈ 9.4 µM)	6.25 (≈ 9.4 µM)	12.5 (≈ 18.8 µM)	1.4	6.25 (≈ 9.4 µM)	34.8		
CCN1CCN(CCCCOc2cc3oc4cc(OCCCCN5CCN(CC)CC5)c(OC)c(CC=C(C)C)c4c(=O)c3c(O)c2CC=C(C)C)CC1	25 (≈ 33.5 µM)	12.5 (≈ 16.7 µM)	25 (≈ 33.5 µM)	5.5	6.25 (≈ 8.37 µM)	138	15095	7.822
CCN(C)CCCCOc1cc2oc3cc(OCCCCN(C)CC)c(OC)c(CC=C(C)C)c3c(=O)c2c(O)c1CC=C(C)C	6.25 (≈ 9.81 µM)	6.25 (≈ 9.81 µM)	1.56 (≈ 2.45 µM)	16.1	1.56 (≈ 2.45 µM)	25.1	12456	1.734
COc1c(OCCCCn2cncn2)cc2oc3cc(OCCCCn4cncn4)c(CC=C(C)C)c(O)c3c(=O)c2c1CC=C(C)C	> 50	> 50	> 50		> 50	> 200	1979	0.416
COc1c(OCCCCN2CCSCC2)cc2oc3cc(OCCCCN4CCSCC4)c(CC=C(C)C)c(O)c3c(=O)c2c1CC=C(C)C	> 50	> 50	> 50		> 50	> 200	7129	0.005
COc1c(OCCCCN2C(=O)c3ccccc3C2=O)cc2oc3cc(OCCCCN4C(=O)c5ccccc5C4=O)c(CC=C(C)C)c(O)c3c(=O)c2c1CC=C(C)C	> 50	> 50	> 50		> 50	> 200		
COc1c(OCCCCN(CCO)CCO)cc2oc3cc(OCCCCN(CCO)CCO)c(CC=C(C)C)c(O)c3c(=O)c2c1CC=C(C)C	3.12 (≈ 4.29 µM)	1.56 (≈ 2.14 µM)	3.12 (≈ 4.29 µM)		0.78 (≈ 1.07 µM)	60.6	59694	3.741
CCCCN(CC)CCCCOc1cc2oc3cc(OCCCCN(CC)CCCC)c(OC)c(CC=C(C)C)c3c(=O)c2c(O)c1CC=C(C)C	25 (≈ 34.7 µM)	6.25 (≈ 8.67 µM)	12.5 (≈ 17.3 µM)	> 16	25 (≈ 34.7 µM)	> 200	64790	12.48
COc1c(OCCCCN2CCN(C(=O)OC(C)(C)C)CC2)cc2oc3cc(OCCCCN4CCN(C(=O)OC(C)(C)C)CC4)c(CC=C(C)C)c(O)c3c(=O)c2c1CC=C(C)C	> 50	> 50	> 50		> 50	> 200		
CCCN(C)CCCCOc1cc2oc3cc(OCCCCN(C)CCC)c(OC)c(CC=C(C)C)c3c(=O)c2c(O)c1CC=C(C)C	12.5 (≈ 18.8 µM)	25 (≈ 37.6 µM)	25 (≈ 37.6 µM)	1.3	12.5 (≈ 18.8 µM)	32.6	87537	3.945
COc1c(OCCCCN2CCN(CCN(C)C)CC2)cc2oc3cc(OCCCCN4CCN(CCN(C)C)CC4)c(CC=C(C)C)c(O)c3c(=O)c2c1CC=C(C)C	6.25 (≈ 7.5 µM)	3.12 (≈ 3.75 µM)	6.25 (≈ 7.5 µM)	5.7	3.12 (≈ 3.75 µM)	35.9	5850	2.975
COc1c(OCCCCN2CCN(C)CC2)cc2oc3cc(OCCCCN4CCN(C)CC4)c(CC=C(C)C)c(O)c3c(=O)c2c1CC=C(C)C	12.5 (≈ 17.4 µM)	12.5 (≈ 17.4 µM)	6.25 (≈ 8.69 µM)	5.2	12.5 (≈ 17.4 µM)	32.3	7129	3.727
CCCCCCN(C)CCCCOc1cc2oc3cc(OCCCCN(C)CCCCCC)c(OC)c(CC=C(C)C)c3c(=O)c2c(O)c1CC=C(C)C	50 (≈ 66.7 µM)	50 (≈ 66.7 µM)	50 (≈ 66.7 µM)	> 4	50 (≈ 66.7 µM)	> 200	74047	8.545
CCCN(CC)CCCCOc1cc2oc3cc(OCCCCN(CC)CCC)c(OC)c(CC=C(C)C)c3c(=O)c2c(O)c1CC=C(C)C	25 (≈ 36.1 µM)	6.25 (≈ 9.02 µM)	6.25 (≈ 9.02 µM)	5.1	12.5 (≈ 18 µM)	63.3	82176	12.736
O=c1c2ccc(OCCCCN3CCCC3)cc2oc2cc(OCCCCN3CCCC3)cc(O)c12	> 50	> 50	> 50		> 50	> 200		
COc1c(OCCCCN(C)C)cc2oc3cc(OCCCCN(C)C)c(CCC(C)C)c(O)c3c(=O)c2c1CCC(C)C	12.5 (≈ 20.4 µM)	25 (≈ 40.8 µM)	12.5 (≈ 20.4 µM)	4.9	12.5 (≈ 20.4 µM)	60.7		
COc1c(OCCCCNC(=N)N)cc2oc3cc(OCCCCNC(=N)N)c(CC=C(C)C)c(O)c3c(=O)c2c1CC=C(C)C	6.25 (≈ 9.81 µM)	6.25 (≈ 9.81 µM)	3.12 (≈ 4.91 µM)	20.5	6.25 (≈ 9.81 µM)	64.1	68378	2.237
COc1c(OCCCCn2ccnc2)cc2oc3cc(OCCCCn4ccnc4)c(CC=C(C)C)c(O)c3c(=O)c2c1CC=C(C)C	> 50	> 50	> 50		> 50	> 200		
